In this assay the test system is HeLa. The assay can be described thus: Membranolytic activity in human HeLa cells expressing GFP after 5 mins by fluorescence leakage assay. It is filed as functional, cell-based. The method in brief:
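GFP-expressing HeLa cells (1 × 10^4/well, grown 24 h) were treated with peptides at various concentrations in PBS for 5 min. Supernatant was collected after centrifugation at 1000g and its fluorescence read at 485/535 nm. 1% Triton X-100 defined 100% leakage, and LC50 was calculated from three independent experiments.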

H-HGGKLLKLLKKLLKLLK-NH2: the LC50 turned out to be 3.6 µM.
`CC(C)C[C@H](NC(=O)[C@H](CCCNC(=N)N)NC(=O)[C@H](CC(C)C)NC(=O)[C@H](CC(C)C)NC(=O)[C@H](CCCNC(=N)N)NC(=O)[C@H](CCCNC(=N)N)NC(=O)[C@H](CC(C)C)NC(=O)[C@H](CCCNC(=N)N)NC(=O)[C@H](CC(C)C)NC(=O)[C@H](CC(C)C)NC(=O)[C@H](CCCNC(=N)N)NC(=O)[C@H](CC(C)C)NC(=O)[C@H](CC(C)C)NC(=O)[C@H](CCCNC(=N)N)NC(=O)CNC(=O)CNC(=O)[C@@H](N)Cc1cnc[nH]1)C(N)=O` displayed an LC50 of 25.9 µM.
With H-HGGRLLRLLRRLLRLLR-NH2, the LC50 is 3.9 µM.
Under H-HGGKLLKLLKLKKLLKL-NH2 stands 38.8 µM.

The record behind these values is ChEMBL document CHEMBL3826940, “Amphipathicity Determines Different Cytotoxic Mechanisms of Lysine- or Arginine-Rich Cationic Hydrophobic Peptides in Cancer Cells” (J Med Chem, 2016).
